The source made the active and inactive calls. The rule behind the calls is not given here.
Key:
Mus musculus = test: Protection against CCl4-induced mouse assessed as low level in collagen deposition at 1 mg/kg, ip administration daily for 10 days by Sirius Red staining; format: functional, organism-based; conditions: Liver, time 10.0 day
[1] = molecular target: Dual specificity mitogen-activated protein kinase kinase 3 (Homo sapiens) (UniProt P46734); test: Inhibition of MEK3 (unknown origin) assessed as remaining activity at 1 uM by Kinome scan method relative to control
[2] = molecular target: Tyrosine-protein kinase ABL1 (Homo sapiens, UniProt P00519, M351T); test: Binding affinity to phosphorylated ABL1 M351T mutant (unknown origin) assessed as dissociation constant
[3] = molecular target: Serine/threonine-protein kinase Chk1 (Homo sapiens) (UniProt O14757); test: Inhibition of CHEK1 (unknown origin) assessed as remaining activity at 1 uM by Kinome scan method relative to control
Outline: (§1)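 Active-site-dependent competition-binding profiling (KINOMEscan) at 1 μM against a 468-kinase panel; compound supplied from a 10 mM DMSO stock. Read-out is ctrl% = (test signal − positive control signal)/(negative control signal − positive control signal) × 100. DMSO is the negative control (100%) and a control compound the positive control (0%). Lower ctrl% means tighter binding.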

[4] = molecular target: Serine/threonine-protein kinase PLK1 (Homo sapiens) (UniProt P53350); test: Inhibition of PLK1 (unknown origin) assessed as remaining activity at 1 uM by Kinome scan method relative to control
[5] = molecular target: Insulin receptor-related protein (Homo sapiens) (UniProt P14616); test: Inhibition of INSRR (unknown origin) assessed as remaining activity at 1 uM by Kinome scan method relative to control
[6] = test system: Tyrosine-protein kinase ABL1 (Homo sapiens), P00519 [E255K]; test: Inhibition of phosphorylated ABL1 E255K mutant (unknown origin) assessed as remaining activity at 1 uM by Kinome scan method relative to control
[7] = molecular target: Cyclin-G-associated kinase (Homo sapiens) (UniProt O14976); test: Inhibition of GAK (unknown origin) assessed as remaining activity at 1 uM by Kinome scan method relative to control
[8] = molecular target: BDNF/NT-3 growth factors receptor (Homo sapiens) (UniProt Q16620); test: Inhibition of TRKB (unknown origin) assessed as remaining activity at 1 uM by Kinome scan method relative to control
[9] = Half life in male Sprague-Dawley rat at 10 mg/kg, po measured for 24 hrs by LC-MS/MS analysis; format: ADME, organism-based; conditions: in vivo
Outline: (§2)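 Sprague-Dawley rats, single intravenous or oral dose. Parameters (half-life, AUC, bioavailability) reported in a supplementary table.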

[10] = molecular target: Serine/threonine-protein kinase 24 (Homo sapiens, UniProt Q9Y6E0); test: Binding affinity to MST3 (unknown origin) assessed as dissociation constant
[11] = molecular target: Tyrosine-protein kinase ABL2 (Homo sapiens) (UniProt P42684); test: Inhibition of ABL2 (unknown origin) assessed as remaining activity at 1 uM by Kinome scan method relative to control
Outline: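 Active-site-dependent competition-binding (KINOMEscan) panel of 468 kinases, test compound at 1 μM (from a 10 mM DMSO stock). Read-out is ctrl% = (test signal − positive control signal)/(negative control signal − positive control signal) × 100. DMSO is the negative control (100%) and a control compound is the positive control (0%). Lower ctrl% means tighter binding.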

[12] = molecular target: Tyrosine-protein kinase Fes/Fps (Homo sapiens) (UniProt P07332); test: Inhibition of FES (unknown origin) assessed as remaining activity at 1 uM by Kinome scan method relative to control
[13] = molecular target: Serine/threonine-protein kinase ULK2 (Homo sapiens, UniProt Q8IYT8); test: Binding affinity to ULK2 (unknown origin) assessed as dissociation constant
[14] = molecular target: Serine/threonine-protein kinase TAO2 (Homo sapiens, UniProt Q9UL54); test: Inhibition of TAOK2 (unknown origin) in presence of ATP by enzymatic assay
[15] = molecular target: Casein kinase II subunit alpha (Homo sapiens) (UniProt P68400); test: Inhibition of CSNK2A1 (unknown origin) assessed as remaining activity at 1 uM by Kinome scan method relative to control; outline: as §1
[16] = molecular target: Calcium/calmodulin-dependent protein kinase type II subunit gamma (Homo sapiens) (UniProt Q13555); test: Inhibition of CAMK2G (unknown origin) assessed as remaining activity at 1 uM by Kinome scan method relative to control; outline: as §1
[17] = test system: Receptor-type tyrosine-protein kinase FLT3 (Homo sapiens), P36888 [UNDEFINED MUTATION]; test: Inhibition of FLT3 […]/F691L mutant (unknown origin) assessed as remaining activity at 1 uM by Kinome scan method relative to control
[18] = molecular target: cGMP-dependent protein kinase 1 (Homo sapiens) (UniProt Q13976); test: Inhibition of PRKG1 (unknown origin) assessed as remaining activity at 1 uM by Kinome scan method relative to control
[19] = molecular target: Tyrosine-protein kinase SYK (Homo sapiens) (UniProt P43405); test: Inhibition of SYK (unknown origin) assessed as remaining activity at 1 uM by Kinome scan method relative to control
[20] = test system: Tyrosine-protein kinase ABL1 (Homo sapiens), P00519 [Q252H]; test: Inhibition of phosphorylated ABL1 Q252H mutant (unknown origin) assessed as remaining activity at 1 uM by Kinome scan method relative to control
[21] = AUC (0 to infinity) in male Sprague-Dawley rat at 5 mg/kg, iv measured for 24 hrs by LC-MS/MS analysis; format: ADME, organism-based; conditions: in vivo; outline: as §2
[22] = molecular target: Non-receptor tyrosine-protein kinase TNK1 (Homo sapiens) (UniProt Q13470); test: Inhibition of TNK1 (unknown origin) assessed as remaining activity at 1 uM by Kinome scan method relative to control
[23] = molecular target: Mitogen-activated protein kinase kinase kinase 2 (Homo sapiens) (UniProt Q9Y2U5); test: Inhibition of MAP3K2 (unknown origin) assessed as remaining activity at 1 uM by Kinome scan method relative to control
[24] = molecular target: Serine/threonine-protein kinase/endoribonuclease IRE1 (Homo sapiens) (UniProt O75460); test: Inhibition of ERN1 (unknown origin) assessed as remaining activity at 1 uM by Kinome scan method relative to control
[25] = molecular target: Ribosomal protein S6 kinase alpha-4 (Homo sapiens) (UniProt O75676); test: Inhibition of N-terminal kinase domain RPS6KA4 (unknown origin) assessed as remaining activity at 1 uM by Kinome scan method relative to control
[26] = molecular target: Serine/threonine-protein kinase Nek3 (Homo sapiens) (UniProt P51956); test: Inhibition of NEK3 (unknown origin) assessed as remaining activity at 1 uM by Kinome scan method relative to control
[27] = molecular target: Serine/threonine-protein kinase WNK2 (Homo sapiens) (UniProt Q9Y3S1); test: Inhibition of WNK2 (unknown origin) assessed as remaining activity at 1 uM by Kinome scan method relative to control
[28] = molecular target: Dual specificity tyrosine-phosphorylation-regulated kinase 2 (Homo sapiens) (UniProt Q92630); test: Inhibition of DYRK2 (unknown origin) assessed as remaining activity at 1 uM by Kinome scan method relative to control
Chain of Dual specificity tyrosine-phosphorylation-regulated kinase 2 (Homo sapiens) (Q92630 whole entry): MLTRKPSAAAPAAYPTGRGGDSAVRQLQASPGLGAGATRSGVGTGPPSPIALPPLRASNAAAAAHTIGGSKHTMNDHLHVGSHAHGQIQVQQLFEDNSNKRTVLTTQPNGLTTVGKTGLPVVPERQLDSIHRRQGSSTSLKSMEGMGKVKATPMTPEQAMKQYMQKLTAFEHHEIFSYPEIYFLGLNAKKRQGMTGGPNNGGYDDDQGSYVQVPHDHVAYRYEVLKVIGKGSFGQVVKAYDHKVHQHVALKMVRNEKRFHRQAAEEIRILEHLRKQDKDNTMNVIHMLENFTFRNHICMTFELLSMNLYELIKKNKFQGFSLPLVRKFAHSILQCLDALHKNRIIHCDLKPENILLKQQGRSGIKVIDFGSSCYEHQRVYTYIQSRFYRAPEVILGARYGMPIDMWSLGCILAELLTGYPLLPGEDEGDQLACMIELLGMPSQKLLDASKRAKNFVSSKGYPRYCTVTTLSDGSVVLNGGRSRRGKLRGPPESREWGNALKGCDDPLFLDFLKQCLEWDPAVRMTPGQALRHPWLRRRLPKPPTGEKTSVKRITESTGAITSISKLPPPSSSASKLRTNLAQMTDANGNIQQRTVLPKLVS

Chain of Serine/threonine-protein kinase Chk1 (Homo sapiens) (O14757 whole entry): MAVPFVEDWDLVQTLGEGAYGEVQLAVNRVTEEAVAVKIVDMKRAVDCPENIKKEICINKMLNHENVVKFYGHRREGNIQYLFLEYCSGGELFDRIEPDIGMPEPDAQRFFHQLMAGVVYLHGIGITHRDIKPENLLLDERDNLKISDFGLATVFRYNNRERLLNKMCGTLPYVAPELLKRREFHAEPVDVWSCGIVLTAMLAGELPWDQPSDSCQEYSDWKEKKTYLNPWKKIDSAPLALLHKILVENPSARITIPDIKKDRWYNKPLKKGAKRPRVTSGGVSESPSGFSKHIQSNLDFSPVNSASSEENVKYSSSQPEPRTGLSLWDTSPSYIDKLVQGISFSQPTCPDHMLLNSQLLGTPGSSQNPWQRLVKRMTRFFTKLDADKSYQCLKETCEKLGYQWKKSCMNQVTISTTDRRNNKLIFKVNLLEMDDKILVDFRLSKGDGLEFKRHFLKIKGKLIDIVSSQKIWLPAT
Chain of BDNF/NT-3 growth factors receptor (Homo sapiens) (Q16620 32-822 limits assumed): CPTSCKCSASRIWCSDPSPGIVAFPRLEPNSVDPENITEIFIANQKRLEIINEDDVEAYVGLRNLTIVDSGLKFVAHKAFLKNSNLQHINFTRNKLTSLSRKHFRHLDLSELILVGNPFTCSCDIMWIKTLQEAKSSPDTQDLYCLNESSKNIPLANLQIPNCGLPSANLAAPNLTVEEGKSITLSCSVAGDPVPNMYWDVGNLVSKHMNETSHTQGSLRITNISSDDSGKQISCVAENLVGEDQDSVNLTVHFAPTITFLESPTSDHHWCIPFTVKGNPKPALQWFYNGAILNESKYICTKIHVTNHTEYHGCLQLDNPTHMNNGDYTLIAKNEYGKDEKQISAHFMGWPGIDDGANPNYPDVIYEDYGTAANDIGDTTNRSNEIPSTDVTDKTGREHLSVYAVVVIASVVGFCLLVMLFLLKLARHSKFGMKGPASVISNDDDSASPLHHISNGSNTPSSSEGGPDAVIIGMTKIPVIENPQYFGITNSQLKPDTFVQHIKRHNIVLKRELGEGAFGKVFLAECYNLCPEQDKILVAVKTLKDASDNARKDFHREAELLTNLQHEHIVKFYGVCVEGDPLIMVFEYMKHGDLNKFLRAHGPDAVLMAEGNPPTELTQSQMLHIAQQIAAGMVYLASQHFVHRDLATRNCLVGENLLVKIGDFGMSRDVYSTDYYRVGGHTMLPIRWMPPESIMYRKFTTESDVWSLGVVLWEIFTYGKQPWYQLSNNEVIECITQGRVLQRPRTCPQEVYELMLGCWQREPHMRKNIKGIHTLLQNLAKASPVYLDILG
Chain of Serine/threonine-protein kinase ULK2 (Q8IYT8 whole entry): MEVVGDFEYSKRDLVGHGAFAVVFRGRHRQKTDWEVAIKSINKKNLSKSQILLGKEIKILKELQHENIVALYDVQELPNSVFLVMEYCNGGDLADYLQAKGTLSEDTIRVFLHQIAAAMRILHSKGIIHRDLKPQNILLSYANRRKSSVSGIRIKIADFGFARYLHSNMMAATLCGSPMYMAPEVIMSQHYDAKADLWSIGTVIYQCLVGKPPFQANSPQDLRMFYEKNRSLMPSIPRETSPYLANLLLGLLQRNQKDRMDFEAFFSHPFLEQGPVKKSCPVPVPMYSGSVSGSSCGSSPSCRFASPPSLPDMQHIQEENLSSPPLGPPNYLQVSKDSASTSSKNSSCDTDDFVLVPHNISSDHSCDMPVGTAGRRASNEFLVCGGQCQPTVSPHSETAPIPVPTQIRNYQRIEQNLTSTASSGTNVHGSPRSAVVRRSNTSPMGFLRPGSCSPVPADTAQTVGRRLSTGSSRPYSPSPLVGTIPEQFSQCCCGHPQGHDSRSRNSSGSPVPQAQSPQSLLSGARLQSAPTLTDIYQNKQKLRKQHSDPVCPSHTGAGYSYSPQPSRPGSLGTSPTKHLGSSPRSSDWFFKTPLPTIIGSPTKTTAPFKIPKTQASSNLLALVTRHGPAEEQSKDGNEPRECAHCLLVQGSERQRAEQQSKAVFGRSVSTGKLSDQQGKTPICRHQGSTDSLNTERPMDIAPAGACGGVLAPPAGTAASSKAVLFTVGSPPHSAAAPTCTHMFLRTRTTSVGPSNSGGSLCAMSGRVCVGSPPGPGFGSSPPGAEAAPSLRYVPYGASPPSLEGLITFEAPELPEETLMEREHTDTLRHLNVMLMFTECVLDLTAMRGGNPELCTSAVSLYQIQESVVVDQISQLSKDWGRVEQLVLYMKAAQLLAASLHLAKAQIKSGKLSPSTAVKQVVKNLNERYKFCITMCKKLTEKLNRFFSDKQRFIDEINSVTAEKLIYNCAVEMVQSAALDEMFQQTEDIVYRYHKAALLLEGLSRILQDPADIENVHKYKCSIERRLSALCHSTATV
Chain of Serine/threonine-protein kinase PLK1 (Homo sapiens) (P53350 whole entry): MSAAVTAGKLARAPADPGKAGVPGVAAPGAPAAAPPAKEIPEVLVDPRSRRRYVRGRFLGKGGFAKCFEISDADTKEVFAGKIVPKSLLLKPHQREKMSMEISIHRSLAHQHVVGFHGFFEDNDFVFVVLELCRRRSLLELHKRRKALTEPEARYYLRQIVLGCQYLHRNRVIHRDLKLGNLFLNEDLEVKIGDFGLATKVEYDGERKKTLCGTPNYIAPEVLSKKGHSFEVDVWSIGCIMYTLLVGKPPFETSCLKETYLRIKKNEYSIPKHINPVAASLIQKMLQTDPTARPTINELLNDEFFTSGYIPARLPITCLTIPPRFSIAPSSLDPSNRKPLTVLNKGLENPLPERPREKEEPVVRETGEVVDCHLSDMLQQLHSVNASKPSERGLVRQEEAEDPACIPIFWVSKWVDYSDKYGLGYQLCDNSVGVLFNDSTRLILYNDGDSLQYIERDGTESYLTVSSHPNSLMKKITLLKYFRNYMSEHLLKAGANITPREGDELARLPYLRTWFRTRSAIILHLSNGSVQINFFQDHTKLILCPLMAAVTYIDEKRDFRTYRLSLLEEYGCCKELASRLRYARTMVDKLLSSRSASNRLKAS
Chain of Serine/threonine-protein kinase Nek3 (Homo sapiens) (P51956 whole entry): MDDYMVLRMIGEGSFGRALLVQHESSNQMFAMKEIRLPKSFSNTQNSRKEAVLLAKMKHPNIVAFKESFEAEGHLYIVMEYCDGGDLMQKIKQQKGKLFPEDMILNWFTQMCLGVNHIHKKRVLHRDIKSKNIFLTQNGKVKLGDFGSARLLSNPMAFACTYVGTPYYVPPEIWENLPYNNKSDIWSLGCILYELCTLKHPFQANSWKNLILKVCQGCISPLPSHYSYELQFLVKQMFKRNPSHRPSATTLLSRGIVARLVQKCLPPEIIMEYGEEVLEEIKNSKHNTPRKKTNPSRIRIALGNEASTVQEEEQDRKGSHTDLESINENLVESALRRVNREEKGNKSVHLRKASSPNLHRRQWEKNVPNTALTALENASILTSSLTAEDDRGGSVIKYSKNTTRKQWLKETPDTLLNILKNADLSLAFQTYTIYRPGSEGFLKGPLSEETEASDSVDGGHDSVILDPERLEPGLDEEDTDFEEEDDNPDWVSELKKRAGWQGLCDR
Chain of Ribosomal protein S6 kinase alpha-4 (Homo sapiens) (O75676 whole entry, looked up, the tested form may be a part): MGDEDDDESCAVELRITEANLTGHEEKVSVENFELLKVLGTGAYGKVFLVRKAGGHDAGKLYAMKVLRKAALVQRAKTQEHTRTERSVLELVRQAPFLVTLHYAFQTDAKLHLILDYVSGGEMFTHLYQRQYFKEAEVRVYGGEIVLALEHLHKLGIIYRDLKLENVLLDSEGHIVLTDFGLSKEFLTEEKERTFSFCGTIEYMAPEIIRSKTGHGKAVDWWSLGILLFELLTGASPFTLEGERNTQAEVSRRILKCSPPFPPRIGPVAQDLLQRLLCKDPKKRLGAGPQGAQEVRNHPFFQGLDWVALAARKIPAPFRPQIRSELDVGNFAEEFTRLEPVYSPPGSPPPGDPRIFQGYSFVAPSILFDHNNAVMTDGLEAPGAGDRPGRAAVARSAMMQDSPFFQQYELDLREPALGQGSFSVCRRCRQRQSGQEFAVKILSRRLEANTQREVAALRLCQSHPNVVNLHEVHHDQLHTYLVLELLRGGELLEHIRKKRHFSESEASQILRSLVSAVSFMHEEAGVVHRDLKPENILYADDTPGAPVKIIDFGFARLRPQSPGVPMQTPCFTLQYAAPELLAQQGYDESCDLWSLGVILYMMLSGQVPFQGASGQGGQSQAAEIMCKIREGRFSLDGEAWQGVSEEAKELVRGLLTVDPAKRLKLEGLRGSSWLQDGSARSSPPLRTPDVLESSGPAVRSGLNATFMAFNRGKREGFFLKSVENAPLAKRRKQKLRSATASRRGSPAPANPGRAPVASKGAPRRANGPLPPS

CN1C(=O)c2sccc2N(C)c2nc(Nc3ccc(S(N)(=O)=O)cc3)ncc21
Activity (Mus musculus): Active
Activity [1]: 66%
Kd [2]: 42 nM
Activity [3]: 73%
Activity [4]: 70%
Activity [5]: 100%
Activity [6]: 11%
Activity [7]: 48%
Activity [8]: 35%
half-life [9]: 5.18 h
Kd [10]: 18 nM
Activity [11]: 96%
Activity [12]: 39%
Kd [13]: 35 nM
IC50 [14]: 134 nM
Activity [15]: 94%
Activity [16]: 100%
Activity [17]: 26%
Activity [18]: 98%
Activity [19]: 90%
Activity [20]: 6.8%
AUC(0-inf) [21]: 1270 ng·h/mL
Activity [22]: 69%
Activity [23]: 2.6%
Activity [24]: 65%
Activity [25]: 81%
Activity [26]: 66%
Activity [27]: 78%
Activity [28]: 84%

Source: ChEMBL document CHEMBL5705905, “Pharmacological targeting of kinases MST1 and MST2 augments tissue repair and regeneration” (Sci Transl Med, 2016)
